Data set [1] has as its system Quadruplex DNA. Kind of data set: Stabilization of 5'-FAM and 3'-TAMRA labelled c-Myc G4-quadruplex Pu24T DNA (unknown origin) assessed as increase in thermal stability of DNA structure at 5 to 40 equiv. by FRET melting assay. To be noted: dose 5-40 equiv.
A short description of data set [2]: Solubility of the compound at pH 7.4. To be noted: buffer. The data set is classed as physicochemical.
Data set [3] is described as follows: Stabilization of double stranded PEPu24T mut DNA (unknown origin) assessed as inhibition of Taq DNA polymerase activity by measuring reduction in full length DNA product at 6 uM pretreated for 10 mins followed by incubation with dNTPs for 15 mins by PAGE analysis. Particulars: time 25.0 min. An outline of the steps: (§1)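 Non-G4 control template: TET-labelled 25 nt primer (1 μM final) annealed to mutated PEPu24T mut (1.25 μM final) in 100 mM KCl. 40 nM template, Taq buffer pH 8.8, 25 mM MgCl2, 0.05 U Taq. Compound on ice 10 min, then 100 μM dNTPs at 37 °C 15 min. Denaturing PAGE; full-length product as % of no-compound sample.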

Data set [4] relates to Quadruplex DNA. Kind of data set: Stabilization of G4-quadruplex PEPu24T DNA (unknown origin) assessed as inhibition of Taq DNA polymerase activity by measuring full length DNA product at 0.24 uM pretreated for 10 mins followed by incubation with dNTPs for 15 mins by PAGE analysis. The data set is classed as nucleic-acid assay. To be noted: time 25.0 min. Further details: scale not given: the % may be the effect or the level left. An outline of the steps:
(§2)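 Template made by annealing TET-labelled 25 nt primer (1 μM final) to PEPu24T (1.25 μM final) in 100 mM KCl. Reaction: 40 nM template, Taq buffer pH 8.8 with 50 mM KCl, 25 mM MgCl2, 0.05 U Taq. Compound preincubated on ice 10 min; dNTPs (100 μM) added, 37 °C 15 min. Denaturing 12% urea/formamide PAGE; full-length product expressed as % of no-compound sample; SD of ≥2 independent experiments.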

For data set [5], the system named is Quadruplex DNA. Kind of data set: Stabilization of fluorescently labelled c-Myc G4-quadruplex Pu22 DNA (unknown origin) assessed as increase in thermal stability of DNA structure at 40 equiv. by FRET melting assay. The format is nucleic-acid assay. An outline of the steps:
(§3)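 Pu22 (FAM/TAMRA, 0.2 μM), folded in 10 mM lithium cacodylate pH 7.4, 2 mM KCl, 98 mM LiCl. Ligand at 5, 10, 25 or 40 equivalents. Heated 10–95 °C; donor emission at 516 nm (excitation 492 nm) normalized. Tm taken at 0.5 normalized emission; ΔTm is Tm with ligand minus Tm without ligand. Duplicate wells.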

For data set [6], the system named is Quadruplex DNA. Kind of data set: Stabilization of fluorescently labelled c-Myc G4-quadruplex Pu22 DNA (unknown origin) assessed as increase in thermal stability of DNA structure at 5 to 40 equiv. by FRET melting assay. The format is nucleic-acid assay. Particulars: dose 5-40 equiv. An outline of the steps: as §3
The test system of data set [7] is Quadruplex DNA. Briefly: Stabilization of G4-quadruplex PEPu24T DNA (unknown origin) assessed as inhibition of Taq DNA polymerase activity by measuring reduction in full length DNA product at 0.048 to 6 uM pretreated for 10 mins followed by incubation with dNTPs for 15 mins by PAGE analysis. The format is nucleic-acid assay. Particulars: dose 0.048-6 µM, time 25.0 min. An outline of the steps: as §2

Data set [8] has as its system Quadruplex DNA. Briefly: Stabilization of fluorescently labelled c-Myc G4-quadruplex Pu22 DNA (unknown origin) assessed as increase in thermal stability of DNA structure at 2 uM in presence of double stranded competitor DNA ds26 by FRET melting assay. The format is nucleic-acid assay. An outline of the steps: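 Competition melting: 0.2 μM labelled Pu22 in 10 mM lithium cacodylate pH 7.4, 2 mM KCl, 98 mM LiCl, with ligand plus 0–100 equivalents of ds26 duplex competitor. Heated 10–95 °C; FAM emission normalized. Tm taken at 0.5 normalized emission; ΔTm is Tm with ligand minus Tm without ligand. SD of at least six independent experiments.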

Data set [9] deals with Quadruplex DNA. Briefly: Stabilization of G4-quadruplex PEPu24T DNA (unknown origin) assessed as inhibition of Taq DNA polymerase activity by measuring reduction in full length DNA product at 0.24 uM pretreated for 10 mins followed by incubation with dNTPs for 15 mins by PAGE analysis. Particulars: time 25.0 min. The data set is classed as nucleic-acid assay. An outline of the steps:
as §2

Data set [10] concerns Quadruplex DNA. Kind of data set: Stabilization of fluorescently labelled G4-quadruplex c-KIT2 DNA (unknown origin) assessed as increase in thermal stability of DNA structure at 2 uM by FRET melting assay. The format is nucleic-acid assay. An outline of the steps:
(§4)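 0.2 μM FAM/TAMRA dual-labelled oligonucleotide, prefolded in 10 mM lithium cacodylate pH 7.4, 10 mM KCl, 90 mM LiCl (95 °C 10 min, then ≥1 h cold). Ligand added and sample heated from 10 to 95 °C; donor emission at 516 nm (excitation 492 nm) normalized. Tm taken at 0.5 normalized emission; ΔTm is Tm with ligand minus Tm without ligand. Duplicate wells.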

Data set [11] relates to Quadruplex DNA. Briefly: Stabilization of fluorescently labelled G4-quadruplex 25Ceb DNA (unknown origin) assessed as increase in thermal stability of DNA structure at 2 uM by FRET melting assay. The data set is classed as nucleic-acid assay. An outline of the steps:
as §4

In data set [12] the test system is Quadruplex DNA. Kind of data set: Stabilization of fluorescently labelled G4-quadruplex Tba DNA (unknown origin) assessed as increase in thermal stability of DNA structure at 2 uM by FRET melting assay. The data set is classed as nucleic-acid assay. An outline of the steps:
as §4

For data set [13], the system named is Quadruplex DNA. Briefly: Stabilization of G4-quadruplex DNA in human HeLa cells assessed as increase in BG4-positive cell nuclei at 1 to 2 uM incubated for 24 hrs by immunofluorescence microscopy. The data set is classed as functional, cell-based. Particulars: dose 1-2 µM. An outline of the steps:
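HeLa cells (60,000 on coverslips) treated 24 h. Cells fixed in 2% paraformaldehyde, permeabilized in 0.1% Triton X-100, blocked in 2% milk. Stained with BG4–FLAG (1/3000), rabbit anti-FLAG, then Alexa594 anti-rabbit, each 1 h at 37 °C; nuclei stained with DAPI. BG4 foci per nucleus counted, 90–166 cells per condition. Welch-corrected t tests on ln-transformed data; mean ± 2SD shown.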

For the next data set, the system named is dsDNA. Briefly: Binding affinity to 5'-Cy5-labelled double stranded DNA ds26 (unknown origin) by microscale thermophoresis analysis. The format is nucleic-acid assay. An outline of the steps: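 Cy5-labelled DNA held at 25 nM, folded in 10 mM phosphate, 100 mM KCl, pH 7.4 (95 °C 5 min, cooled to room temperature). Ligand in 16 1:3 dilutions in 10 mM phosphate pH 7.4, 100 mM KCl, 0.05% Tween20. Capillary fluorescence read at 20% LED power; change in fluorescence versus ligand concentration fitted by nonlinear equation for binding constant.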
(Microscale thermophoresis detects binding through changes in fluorescence in a small temperature gradient.)

The subject of data set [14] is Quadruplex DNA. Kind of data set: Stabilization of fluorescently labelled G4-quadruplex 21G DNA (unknown origin) assessed as increase in thermal stability of DNA structure at 2 uM by FRET melting assay. The data set is classed as nucleic-acid assay. An outline of the steps:
as §4

Data set [15] has as its system Quadruplex DNA. Briefly: Stabilization of G4-quadruplex PEPu24T DNA (unknown origin) assessed as inhibition of Taq DNA polymerase activity by measuring reduction in full length DNA product at 0.048 uM pretreated for 10 mins followed by incubation with dNTPs for 15 mins by PAGE analysis. Particulars: time 25.0 min. The data set is classed as nucleic-acid assay. An outline of the steps: as §2

Data set [16] in a line: Stabilization of double stranded PEPu24T mut DNA (unknown origin) assessed as inhibition of Taq DNA polymerase activity by measuring reduction in full length DNA product at >4 uM pretreated for 10 mins followed by incubation with dNTPs for 15 mins by PAGE analysis. To be noted: time 25.0 min. An outline of the steps:
as §1

The subject of data set [17] is Quadruplex DNA. Kind of data set: Stabilization of fluorescently labelled G4-quadruplex Bom17 DNA (unknown origin) assessed as increase in thermal stability of DNA structure at 2 uM by FRET melting assay. The format is nucleic-acid assay. An outline of the steps:
as §4

Data set [18] relates to Quadruplex DNA. Briefly: Stabilization of fluorescently labelled G4-quadruplex Bcl2 DNA (unknown origin) assessed as increase in thermal stability of DNA structure at 2 uM by FRET melting assay. The data set is classed as nucleic-acid assay. An outline of the steps:
as §4

Data set [19] deals with Quadruplex DNA. Briefly: Binding affinity to c-Myc G4-quadruplex Pu22 DNA (unknown origin) assessed as change in entropy by isothermal titration calorimetry. The data set is classed as nucleic-acid assay. An outline of the steps:
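Reverse titration: cell holds 20 μM ligand, syringe 120 μM prefolded G4 DNA, 20 injections in 10 mM potassium phosphate, 100 mM KCl, pH 7.4, at 19 °C. First injection 0.5 μL, then 2 μL, 120 s spacing, 1000 rpm, high-feedback mode. Data fitted to one-site binding model.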

The test system of data set [20] is Quadruplex DNA. Kind of data set: Binding affinity to c-Myc G4-quadruplex Pu22 DNA (unknown origin) at 0.7 equivalent by NMR titration analysis. The format is nucleic-acid assay. To be noted: dose 0.7 equiv. An outline of the steps: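 Pu22 folded at 100 μM in 10 mM potassium phosphate pH 7.4, 35 mM KCl (95 °C 10 min, cooled overnight). 10% D2O added, giving 90 μM DNA. Compound added stepwise in increasing equivalents. 1D 1H spectra with excitation sculpting, 256 scans, 298 K, 850 MHz.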

In brackets after ≈: the same amount, converted by molar mass. Activity calls are given as the source filed them. No cut-off for these calls is given here.

Usually solubility stands for the dissolved amount per volume that the medium holds. Broadly, the inhibition is the share of the control response that was lost under treatment.

Consider `Cc1ccc2nc(Nc3nc(C)cc(NCCCN(C)C)n3)nc(C)c2c1`, for which the result in the data set on Quadruplex DNA [1] and in the data set on Quadruplex DNA [5] was Active. This compound also had a solubility in data set [2] of 858 µM (≈ 314 µg/mL). Further, the outcome in [3] was inactive. The Activity in the data set with Quadruplex DNA [4] is 30%.

For `Cc1cc(C)nc(Nc2nc(C)c3cc(Cl)ccc3n2)n1`, in data set [3], the outcome was inactive.

Consider `Cc1cc(NCCCN(C)C)nc(Nc2nc(C)c3ccccc3n2)n1`, for which the result in the data set with Quadruplex DNA [1] and in the data set on Quadruplex DNA [5] was Active. Moreover, the result in [3] was inactive.

As for `Cc1ccc2nc(Nc3nc(C)cc(C)n3)nc(C)c2c1`, the solubility in [2] was found to be 134 µM (≈ 37.4 µg/mL). Also, the result in [3] was inactive.

Regarding `Cc1cc(NCCCN(C)C)nc(Nc2nc3cc(C)c(C)cc3nc2C)n1`, the outcome in the data set on Quadruplex DNA [1], with Quadruplex DNA [6] and in the data set with Quadruplex DNA [7] was Active. Also, the result in data set [3] was inactive.

For the compound `Cc1cc(NCCCN(C)C)nc(Nc2cnc3ccccc3n2)n1`, the result in the data set on Quadruplex DNA [1] and in the data set with Quadruplex DNA [7] was Active. In addition, the result (in [3]; with Quadruplex DNA [6]) was inactive.

For `COc1ccc2nc(Nc3nc(C)cc(C)n3)nc(C)c2c1`, the solubility in data set [2] amounted to 134 µM (≈ 39.6 µg/mL). In addition, the result in data set [3] was inactive.

For `Cc1cc(C)c2nc(Nc3nc(C)cc(NCCCN(C)C)n3)nc(C)c2c1`, the result in the data set with Quadruplex DNA [8], in the data set on Quadruplex DNA [1], in the data set with Quadruplex DNA [10], with Quadruplex DNA [11], with Quadruplex DNA [13] and in the data set with Quadruplex DNA [14] was Active. For the same compound, the result (in [16]; in the data set with Quadruplex DNA [17]; in the data set on Quadruplex DNA [18]; with Quadruplex DNA [20]) was Active. The inhibition was found to be 100% in the data set with Quadruplex DNA [9] and 50% with Quadruplex DNA [15]. For the same compound, the result in the data set on Quadruplex DNA [12] and with dsDNA was inactive. The compound further registered a solubility in [2] of 858 µM (≈ 326 µg/mL). Also, in the data set on Quadruplex DNA [19], the -TdeltaS was found to be 1.85 kcal/mol.

Turning to `Cc1cc(NCCCN(C)C)nc(Nc2nc3cc(Cl)c(Cl)cc3nc2C)n1`, the outcome with Quadruplex DNA [1], in the data set with Quadruplex DNA [6] and in the data set with Quadruplex DNA [7] was Active. Besides, the result in data set [3] was inactive.

In the case of `Cc1cc(NCCCN(C)C)nc(Nc2nc3ccccc3nc2C)n1`, the outcome in the data set with Quadruplex DNA [1], in the data set on Quadruplex DNA [6] and in the data set on Quadruplex DNA [7] was Active. In data set [3], the outcome was inactive.

`Cc1cc(NCCCN(C)C)nc(Nc2nc(C)c3cc(Cl)ccc3n2)n1`: the outcome with Quadruplex DNA [1] and in the data set with Quadruplex DNA [5] was Active. In [2], this compound returned a solubility of 858 µM (≈ 331 µg/mL). Besides, the outcome in data set [3] was inactive.

With `Cc1cc(NCCCN(C)C)nc(Nc2ncc3ccccc3n2)n1`, the result in the data set on Quadruplex DNA [1] was Active. Besides, the solubility in data set [2] worked out at 858 µM (≈ 290 µg/mL). Besides, in data set [3], the result was inactive. Also, in the data set with Quadruplex DNA [4], the Activity amounted to 65%.

Regarding `COc1ccc2nc(Nc3nc(C)cc(NCCCN(C)C)n3)nc(C)c2c1`, the outcome in the data set on Quadruplex DNA [1] and with Quadruplex DNA [5] was Active. In addition, the concentration in solution in data set [2] (solubility) came to 858 µM (≈ 327 µg/mL). Moreover, the result in data set [3] was inactive.

`Cc1cc(C)nc(Nc2nc(C)c3ccccc3n2)n1` returned a solubility in data set [2] of 134 µM (≈ 35.6 µg/mL). In addition, in data set [3], the result was inactive.

Source of the values: ChEMBL document CHEMBL5385911, “Exploring the Dispersion and Electrostatic Components in Arene-Arene Interactions between Ligands and G4 DNA to Develop G4-Ligands” (J Med Chem, 2024).
